High-throughput results as filed in PubChem BioAssay.
Hits are enriched below; roughly 2.6% of the tested compounds scored in any of these assays.
MC4R barr agon: MC4R agonists recruiting beta-arrestin, primary screen, cell-based, luminescence, agonist arm of biased-ligand search. Melanocortin receptor 4 (Homo sapiens), P32245. U2OS MC4R beta-arrestin complementation; percent of melanotan II response, DMSO zero. activation, % at 8.9 µM. 360,000 tested, 0.98% active. AID 540308, 2011;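 active means activation above a per-plate cutoff, the mean activation of sample wells on that plate plus 3 SD, cut at about 8% in these data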
EP2 antag: human EP2 receptor antagonists, primary screen, TR-FRET cAMP, C6 glioma cells. AID 1422, 2008. Prostaglandin E2 receptor EP2 subtype (Homo sapiens), P43116. 260,000 tested, 0.52% active. inhibition, % at 25 µM. C6 glioma cells expressing human EP2; cells stimulated with saturating PGE2;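 active means percent inhibition above 40 after rounding to a whole number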;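 further: rat C6 glioma host cells with rolipram phosphodiesterase inhibitor present; the protocol text gives 20 µM as final concentration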
Target sequence (P43116 whole entry, looked up): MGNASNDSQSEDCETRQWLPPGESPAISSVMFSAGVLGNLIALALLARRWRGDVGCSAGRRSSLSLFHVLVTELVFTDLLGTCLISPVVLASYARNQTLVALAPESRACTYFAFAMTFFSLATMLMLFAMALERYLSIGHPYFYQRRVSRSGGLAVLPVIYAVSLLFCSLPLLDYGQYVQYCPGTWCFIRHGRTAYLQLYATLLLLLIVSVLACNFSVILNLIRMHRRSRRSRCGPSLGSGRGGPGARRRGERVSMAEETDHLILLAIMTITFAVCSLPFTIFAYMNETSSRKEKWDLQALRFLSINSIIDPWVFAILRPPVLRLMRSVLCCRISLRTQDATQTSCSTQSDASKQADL
EP2 mod: EP2 receptor modulators, cAMP readout, primary screen, cell-based, HTRF cAMP, PGE2 stimulation; induction, % at 25 µM; Prostaglandin E2 receptor EP2 subtype (Homo sapiens), P43116; 260,000 tested, 0.83% active; EP2-expressing cells, cAMP HTRF FRET, PGE2 co-stimulation; AID 940, 2007;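 active means compounds whose cAMP rise, as percent of the full-agonist control response, exceeds 60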;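 further: rat C6 glioma line stably carrying human EP2 under a CMV promoter; the protocol text gives 20 µM as final concentration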
T cell modulator: modulators of CD8 T cell-vesicle binding, primary screen, mouse 2C CD8+ T cells, flow cytometry; 2C CD8+ T cell-vesicle binding; stronger effect = lower value; response (vesicle binding), % at 7 µM; 330,000 tested, 0.068% active;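 active means response, share of CD8 T cells binding vesicles, and their 90th percentile fluorescence all below set limits, cut at about 80% in these data, passing the limit was not always enough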;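 further: values below 100% mean blocked vesicle binding to the CD8+ T cells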
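Also added: QL9-peptide-loaded Drosophila micro-vesicles bearing Ld, ICAM-1 and B7-1; Test system: purified 2C TCR transgenic mouse naive CD8+ T cells; Measured by: cytometric PE anti-B7-1 and Alexa647 anti-CD8 signals after 1% paraformaldehyde fixation; Timing: binding step 1.5 h, 37 °C, antibody labelling 20 min, ice.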
Granule exo inh: LAMP-1 surface exposure blockers, TALL-104 cells – cell-based, flow cytometry, MLPCN library, primary screen; TALL-104 LAMP-1 surface exposure; cells stimulated with thapsigargin and PMA; inhibition, % at 10 µM; 360,000 tested, 0.66% active;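 active means inhibition above about 55%, limit read from the data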
MC4R antag cAMP: MC4R antagonists of cAMP signaling, primary screen, cell-based, TR-FRET, antagonist arm of biased-ligand search; MC4R-expressing cells, MTII-stimulated cAMP, LANCE TR-FRET; inhibition, % at 6.5 µM; 360,000 tested, 0.48% active; AID 540295, 2011;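 active means inhibition above its plate's cutoff, the mean of tested wells on that plate plus 3 SD, cut at about 29% in these data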
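Test system: U2OS cells stably expressing human melanocortin 4 receptor (MC4R); also added: Melanotan II challenge; compound: 6.5 µM single dose; timing: 30-min compound preincubation, 1-h Melanotan II challenge, 1-h detection, room temperature; signal: Eu-cAMP/anti-cAMP TR-FRET, emission 671 nm; repeats: one well per compound, no replicates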
Numbers stand for hits; i = inactive; nt = no result given; ! = not active in a repeat.

SMILES	MC4R barr agon	EP2 antag	EP2 mod	T cell modulator	Granule exo inh	MC4R antag cAMP
COc1ccc(CNCCC(c2ccccc2)c2ccc3c(c2)OCO3)cc1 (configuration not stated)	9.1	nt	i	i	i	i
Cc1cc(C)cc(-n2nnnc2SCC(=O)Nc2nc(-c3ccc(F)cc3)cs2)c1	30.0	i	i	i	i	i
COc1cccc(N=C2SC(C(=O)Nc3ccccc3F)CC(=O)N2C)c1 (configuration not stated)	i	163	i	i	i	i
Cc1cccc(NC(=O)CSc2nc3sc4c(c3c(=O)[nH]2)CCCC4)c1C	nt	45	i	nt	nt	nt
CCOC(=O)CSc1nnc(-c2cccc(C)c2)n1-c1ccc(OC)cc1	nt	i	i	nt	nt	nt
N#CCC(=O)N/N=C/c1cn(Cc2ccc(Cl)c(Cl)c2)c2ccccc12	20.4	i	i	i	i	i
CC1(C)Cc2c(sc3c2c(=N)n(Cc2ccco2)c(=O)n3Cc2ccc(Cl)cc2)CO1	i	i	61	i	i	i
CC(NC(=O)CN(C)CC(=O)Nc1ccc(F)c(F)c1F)c1ccccc1 (configuration not stated)	i	i	i	i	i	i
COc1ccc(NC(=O)Nc2ccc(O)c3ccccc23)cc1	nt	nt	nt	37	nt	nt
CCc1ccccc1NC(=O)COc1ccc(C(=S)N2CCCC2)cc1	i	i	i	i	i	i
CC(C)[C@H](Nc1ncnc2nc[nH]c12)C(=O)O	nt	i	i	nt	nt	nt
CCn1c(=O)c(C(=O)NCc2ccccc2OC)c(O)c2ccccc21	i	i	62	i	i	i
COc1cccc(C(=O)N2N=C(c3ccccc3)CC2(O)C(F)(F)F)c1 (configuration not stated)	i	i	i	i	i	i
O=C(Nc1nc(-c2nc3ccccc3s2)cs1)C1COc2ccccc2O1 (configuration not stated)	i	42.5	i	i	i	i
O=C(COc1ccc(Cl)c(Cl)c1)NC1CCS(=O)(=O)C1 (configuration not stated)	i	nt	nt	i	i	i
COc1ccc(Cl)cc1C(=O)NNC(=O)c1cc2ccccc2o1	i	nt	nt	i	i	i
COC(=O)[C@]1(C)N[C@H](CN(C)S(=O)(=O)c2ccc(C(C)(C)C)cc2)[C@@H]2C(=O)N(C)C(=O)[C@@H]21	nt	nt	nt	i	i	nt
CC(C)(C=O)C1=CC(=O)c2ccccc2C1=O	i	i	i	i	90.6	i
O=C1C(=O)N(CCCc2ccccc2)c2ccccc21	i	nt	nt	i	76	i
CCOc1ccc2nc(SCC(=O)c3ccc(O)cc3O)sc2c1	8.5	nt	nt	i	i	i
COCCNC(=O)C1(C)CCCN(Cc2ccc(-c3ccccn3)cc2)C1 (configuration not stated)	i	nt	nt	nt	i	i
COc1ccc(C(=O)CSc2nnc(-c3cc(OC)c(OC)c(OC)c3)o2)cc1	nt	i	i	nt	nt	nt
CCN(CC)P(=O)(Nc1ccc(C)cc1Br)c1ccc(N(C)C)cc1NC(=O)c1ccco1 (configuration not stated)	i	i	64.6	i	i	i
CCOC(=O)c1c(C)oc2ccc(O)c(CN(C)C)c12	i	i	i	i	i	i
CCOC(=O)c1cnc2c(-c3ccccc3)c(CC)[nH]n2c1=O	nt	i	i	nt	nt	nt
SMILES	MC4R barr agon	EP2 antag	EP2 mod	T cell modulator	Granule exo inh	MC4R antag cAMP
Cc1ccccc1OCC(O)CN1CCN(CC(O)COc2ccccc2C)C(C)C1 (configuration not stated)	i	nt	nt	i	i	i
Cc1cc(C)c(NC(=O)CS(=O)CC(=O)Nc2ccc(N3CCOCC3)cc2)c(C)c1 (configuration not stated)	i	nt	nt	i	i	i
CCOC(=O)C1=C(C)NC(C)=C(C(=O)OCC)C1c1nc2ccccc2[nH]1	nt	i	nt	i	nt	nt
O=C1N=C(N2CCN(c3ccccc3)CC2)S/C1=C\c1ccco1	i	i	i	i	i	i
O=C(CCN1CCCCC1)N1CCc2c([nH]c3ccccc23)[C@H]1c1cccnc1	nt	43.3	i	nt	nt	nt
Nc1[nH]n2c(=O)c3c(nc2c1N=Nc1ccc(Cl)cc1)CCCC3	i	i	64	i	i	i
CCC(C)(C)n1nnnc1C(c1ccc(C(F)(F)F)cc1)N1CCC(C)CC1 (configuration not stated)	nt	i	77	nt	nt	nt
Cc1cc(C)cc(NC(=O)Nc2ccc(-n3ccc(C(F)(F)F)n3)cc2)c1	8.8	i	i	i	i	i
CS(=O)(=O)N(CCc1ccccc1)CC(=O)NCc1ccccc1Cl	i	i	i	i	i	i
Cc1cc(C)cc(NS(=O)(=O)CCCS(=O)(=O)Nc2cc(C)cc(C)c2)c1	19	nt	nt	nt	i	i
COc1ccccc1N1C(=O)C=C(Sc2nc(C)cc(C)n2)C1=O	i	42	i	i	i	i
CN(CCO)c1cc(Sc2nc3ccccc3s2)c2nonc2c1[N+](=O)[O-]	i	i	i	i	55.9	i
CC(=O)Nc1ccc(-c2nnc(SCC(=O)Nc3ccc4c(c3)oc3ccccc34)n2C)cc1	i	i	i	i	i	i
CCOC(=O)c1nnn(-c2nonc2-n2cccc2)c1CN1CCCCC1	i	i	63.3	i	i	i
CCC(=O)Nc1ccc(Cl)c(NC(=S)NC(=O)c2cc3ccccc3o2)c1	8.2	i	i	i	i	i
CN(C)c1ccc(C=c2c3ccccc3n3c2cc(-c2ccccc2)[n+]3C)cc1	i	nt	nt	nt	88.9	i
CC(=O)c1ccc(OCC(=O)Nc2ccc3c(c2)CCC3)cc1	i	i	i	i	i	i
Cc1ccccc1/C=C\c1nc2ccccc2c(=O)n1Cc1ccccc1	i	i	62.7	i	i	i
COc1ccc(CNCCC(c2ccc(OC(C)C)cc2)C(C)C)cc1OC (configuration not stated)	i	i	i	nt	i	i
c1cncc(-c2noc(C34CC5CC(CC(C5)C3)C4)n2)c1	i	i	63.1	i	i	i
CN(CCc1ccccc1)C(=O)c1ccc(NC(=O)Cc2ccc(NC(=O)C3CCCN(C(=O)CCc4ccccc4)C3)cc2)cc1 (configuration not stated)	i	nt	nt	nt	i	i
C=CCSc1nc2ccccc2c(=O)n1CCc1ccccc1	nt	i	70	nt	nt	nt
